The source made the active and inactive calls. The calls are words filed in the database; no cut-off is given here.
How the values were obtained:
Tubulin [1] = assay: Inhibition of tubulin polymerization; format: protein-complex assay, Homo sapiens
Procedure, shortened: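 Tubulin at 10 µM in 0.8 M monosodium glutamate pH 6.6 with varying drug, preincubated 15 min at 30 °C, then chilled on ice. Assembly started with 0.4 mM GTP and followed as turbidity at 350 nm for 20 min at 30 °C. IC50 taken from the extent of assembly.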

MCF7 = assay: Growth inhibition of human MCF7 cells after 48 hrs; format: functional, cell-based; details: MCF7, 48 h
Tubulin (Homo sapiens) = Tubulin (Homo sapiens) (UniProt P68371+Q9H4B7+P0DPH7+P68366+Q13509+Q71U36+P04350+Q3ZCM7+P07437+P68363+Q9BQE3+Q6PEY2+Q13885+Q9BVA1+Q9BUF5); assay: Inhibition of [3H]colchicine binding to tubulin at 5 uM; format: protein-complex assay
Tubulin [2] = assay: Displacement of MTC from tubulin; format: protein-complex assay, Homo sapiens
HeLa [3] = assay: Cell cycle arrest in HeLa cells assessed as accumulation of A0 sub-G1 DNA content at 10 uM after 24 hrs; format: functional, Homo sapiens
Procedure, shortened: (§1)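 HeLa cells in DMEM with 10% FCS, 37 °C, 5% CO2. Subconfluent cells trypsinized, seeded at 2.5 × 10⁵ cells/mL and exposed to 10 µM for 24 h (0.1% DMSO in parallel samples). Harvested either at once or after another 24 h in drug-free medium. Ethanol-fixed, stained with propidium iodide plus RNase A, ≥10 000 cells flow-analysed. Values are % of cells per phase; one typical experiment.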

HeLa [4] = assay: Cell cycle arrets in HeLa cells assessed as accumulation at G1 phase at 10 uM after 24 hrs; format: functional, Homo sapiens; procedure, shortened: as §1
HeLa [5] = assay: Cell cycle arrest in HeLa cells assessed as accumulation at S phase at 10 uM after 24 hrs; format: functional, Homo sapiens; procedure, shortened: as §1
HeLa [6] = assay: Cell cycle arrest in HeLa cells assessed as accumulation at G2/M phase at 10 uM after 24 hrs; format: functional, Homo sapiens; procedure, shortened: as §1
HeLa [7] = assay: Cell cycle arrest in HeLa cells assessed as accumulation at >4C phase at 10 uM after 24 hrs; format: functional, Homo sapiens; procedure, shortened: as §1
HeLa [8] = assay: Cell cycle arrest in HeLa cells assessed as accumulation of A0 sub-G1 DNA content at 10 uM after 24 hrs with further incubation in drug free medium for 24 hrs; format: functional, Homo sapiens; procedure, shortened: as §1
HeLa [9] = assay: Cell cycle arrets in HeLa cells assessed as accumulation at G1 phase at 10 uM for 24 hrs with further incubation in drug free medium for 24 hrs; format: functional, Homo sapiens; procedure, shortened: as §1
HeLa [10] = assay: Cell cycle arrest in HeLa cells assessed as accumulation at S phase at 10 uM after 24 hrs with further incubation in drug free medium for 24 hrs; format: functional, Homo sapiens; procedure, shortened: as §1
HeLa [11] = assay: Cell cycle arrest in HeLa cells assessed as accumulation at G2/M phase at 10 uM after 24 hrs with furthur incubation in drug free medium for 24 hrs; format: functional, Homo sapiens; procedure, shortened: as §1
HeLa [12] = assay: Cell cycle arrest in HeLa cells assessed as accumulation at >4C phase at 10 uM after 24 hrs with furthur incubation in drug free medium for 24 hrs; format: functional, Homo sapiens; procedure, shortened: as §1
HeLa [13] = assay: Induction of apoptosis in HeLa cells assessed as PARP1 ceavage at 10 uM; format: functional, cell-based; details: Homo sapiens
Procedure, shortened: (§2)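 HeLa cells given 10 µM for 24 h, or 100 µM for 3 h followed by 24 h recovery. Total extracts from 2.5 × 10⁶ cells analysed by western blot with anti-PARP-1 mAb C-2-10 and an HRP anti-mouse secondary, ECL detection. PARP-1 proteolysis taken as the marker of caspase activation.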

HeLa [14] = assay: Induction of apoptosis in HeLa cells assessed as PARP1 ceavage at 100 uM; format: functional, cell-based; details: Homo sapiens; procedure, shortened: as §2

| IC50 (Tubulin [1]) [nM] | IC50 (MCF7) [nM] | inhibition (Tubulin (Homo sapiens)) [%] | Ka (Tubulin [2]) [M⁻¹] | Compound | also measured |
| --- | --- | --- | --- | --- | --- |
| 3300 | 18 | 69 | 6.38e+06 | COc1ccc2[nH]c(C)c(Sc3cc(OC)c(OC)c(OC)c3)c2c1 |  |
| > 40000 | 260 |  |  | COc1cc(Sc2c[nH]c3ccc(OCCOCc4ccccc4)cc23)cc(OC)c1OC |  |
| 2600 | 34 | 68 | 5.21e+06 | COc1cc(Sc2c[nH]c3ccccc23)cc(OC)c1OC |  |
| 4100 | 22 | 61 | 3.05e+06 | COc1ccc2[nH]cc(Sc3cc(OC)c(OC)c(OC)c3)c2c1 |  |
| 2700 | 68 | 61 | 2.31e+06 | COc1cc(Sc2c[nH]c3ccc(I)cc23)cc(OC)c1OC |  |
| 2700 | 16 | 56 | 1.96e+06 | COc1cc(Sc2c[nH]c3ccc(C)cc23)cc(OC)c1OC |  |
| 2700 | 82 | 59 | 2.07e+06 | COc1cc(Sc2c(C)[nH]c3ccc(Cl)cc23)cc(OC)c1OC |  |
| 1600 | 43 | 65 | 2.76e+06 | COc1cc(Sc2c[nH]c3ccc(Br)cc23)cc(OC)c1OC | Activity (HeLa [3]): 6.5%; Activity (HeLa [4]): 1.8%; Activity (HeLa [5]): 8.9%; Activity (HeLa [6]): 56.1%; Activity (HeLa [7]): 4.2%; Activity (HeLa [8]): 4.5%; Activity (HeLa [9]): 3.5%; Activity (HeLa [10]): 10.5%; Activity (HeLa [11]): 53.1%; Activity (HeLa [12]): 26%; Activity (HeLa [13]): inactive |
| 6800 | 95 | 31 |  | COc1cc(Sc2c[nH]c3ccc(OCCO)cc23)cc(OC)c1OC |  |
| 19000 | 1500 |  |  | COc1cc(Sc2c[nH]c3ccc(OC(C)C)cc23)cc(OC)c1OC |  |
|  |  |  |  | COc1cc([C@@H]2c3cc4c(cc3[C@@H](O[C@@H]3O[C@@H]5CO[C@@H](C)O[C@H]5[C@H](O)[C@H]3O)[C@H]3COC(=O)[C@H]23)OCO4)cc(OC)c1O | Activity (HeLa [14]): Active |
|  |  |  | 1.3e+06 | COC(=O)c1[nH]c2ccc(Cl)cc2c1Sc1cc(OC)c(OC)c(OC)c1 |  |
| 16000 | 560 |  |  | COc1cc(Sc2c[nH]c3ccc([N+](=O)[O-])cc23)cc(OC)c1OC |  |
| 6300 | 190 | 26 |  | COc1cc(Sc2c[nH]c3ccc(O)cc23)cc(OC)c1OC |  |
| 3300 | 160 | 39 |  | COc1cc(Sc2c[nH]c3ccc(F)cc23)cc(OC)c1OC |  |
| 2100 | 16 | 76 |  | CCOc1ccc2[nH]cc(Sc3cc(OC)c(OC)c(OC)c3)c2c1 |  |
| 13000 | 260 |  |  | COc1cc(Sc2c[nH]c3ccc(N)cc23)cc(OC)c1OC |  |
| 2600 | 77 | 51 | 810000 | COc1cc(Sc2c[nH]c3ccc(Cl)cc23)cc(OC)c1OC |  |
| 6800 | 46 | 61 | 5.5e+06 | COc1cc(Sc2c(C)[nH]c3ccccc23)cc(OC)c1OC |  |
| 9400 | 1200 | 33 |  | Cc1cc(C)cc(Sc2c[nH]c3ccc(Cl)cc23)c1 |  |
| 11000 | > 2500 |  |  | COc1ccccc1Sc1c[nH]c2ccc(Cl)cc12 |  |

| Compound | IC50 (Tubulin [1]) [nM] | IC50 (MCF7) [nM] | inhibition (Tubulin (Homo sapiens)) [%] | Ka (Tubulin [2]) [M⁻¹] | also measured |
| --- | --- | --- | --- | --- | --- |
| COc1ccc(/C=C\c2cc(OC)c(OC)c(OC)c2)cc1O [COMBRETASTATIN A4] |  | 17 |  |  |  |
| COC(=O)c1[nH]c2ccccc2c1Sc1cc(OC)c(OC)c(OC)c1 |  |  |  | 570000 |  |
| COc1ccc(-c2ccc(OC)c(=O)cc2)c(OC)c1OC |  |  |  | 470000 |  |
